Source: paper PMC4073670 (Nature, 2011)
“And” between values parts separate entries of the source, which are not always exact repeats. Equal values may be shown once. Square brackets hold non-standard residues; d marks the D form. Ends that are not written are not given here.

How the values were obtained:
tau K19 [1] = assay: Tau K19 inhibition assay; type: biochemical, human; conditions: equimolar ratio with K19; 50 μM K19, pH 7.4, 37°C, quiescent
How it was run: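 K19 was expressed in E. coli BL21(DE3) with 1 mM IPTG and purified by boiling and cation exchange. Reactions held 50 μM K19 in 250 mM sodium phosphate pH 7.4 with 1 mM DTT, 12.5 μM heparin (6000 MW) and 10 μM ThS. Peptide was added from a 0.5 mM stock. Plates were read every 15 min (ex 440/em 510) at 37°C, quiescent, with 2 s shaking before reads. At least 3 replicates; lag time is the mean threshold-crossing time ± SD.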

VQIVYK = VQIVYK inhibition assay; type: biochemical; conditions: 25 mM MOPS pH 7.2, 100 μM ThS, room temperature; for VQIVYK fibrillation inhibition, equimolar peptide: equimolar ratio with VQIVYK
soluble VQIVYK = assay: 1H NMR binding to soluble VQIVYK; conditions: even at 70-fold molar excess of soluble VQIVYK, pH 5.0, 283 K
[2] = system: tau segment VQIVYK, and the K12 and K19 tau constructs; assay: Fibrillation of tau segment VQIVYK and tau constructs K12 and K19; type: biochemical, human
How it was run: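 Un-seeded ThS fibrillation with peptides at specified molar ratios. For K12/K19: 50 μM protein, 250 mM phosphate pH 7.4, 1 mM DTT, 12.5 μM heparin, 10 μM ThS, 37°C; K12 shaken at 900 rpm, K19 quiescent; read every 15 min (ex 440/em 510). For VQIVYK: 25 mM MOPS pH 7.2 with PTFE beads, room temperature, read every 2 min. At least 3 replicates; lag time is the mean time to cross a threshold.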

amyloid beta(1-42) = assay: Amyloid beta fibrillation assay; type: biochemical; conditions: 11.5 μM Aβ1-42, 11.5 μM D-TLKIVW, 10 μM ThT, 100 mM Bicine pH 9.1, 37°C, 4 replicates
How it was run: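 Aβ1-42 was diluted to 0.2 mg/ml in 50 mM NH4OH and 0.2 μm filtered. Final mix: 11.5 μM Aβ1-42, 10 μM ThT, 23 mM NH4OH, 100 mM Bicine pH 9.1, with or without 11.5 μM test D-peptide. Four replicates were run at 37°C with continuous 960 rpm shaking (1 mm diameter), reading ThT every minute at Ex 444/Em 482.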

VQIVYK fibers = assay: 1H NMR binding to VQIVYK fibers
tau K19 [3] = assay: Electron microscopy of K19 fibrillation; type: biochemical, human; conditions: incubation with peptide; negative stain, 1% uranyl acetate
How it was run: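 Recombinant K19 (E. coli BL21(DE3); boiled lysate, cation exchange) was incubated at 50 μM with peptide. Buffer was 250 mM sodium phosphate pH 7.4 with 1 mM DTT, 12.5 μM heparin and 10 μM ThS, held quiescent at 37°C. Samples were spotted on glow-discharged carbon/formvar copper grids for 3 min, rinsed with water, stained with 1% uranyl acetate for 90 s, and imaged by TEM.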

tau fiber elongation = tau fiber elongation (Homo sapiens, UniProt P10636); assay: Tau fibrillation kinetic analysis; type: biochemical; conditions: increasing concentrations of inhibitor peptide
How it was run: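 Nucleation (k1) and propagation (k2) rates were fitted from the ThS fibrillation traces of the tau construct assays. The fit used the Finke-Watzky 2-step form, with plateau values fixed first and the remaining parameters fitted by non-linear least-squares regression.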

tau K12 = assay: Tau K12 inhibition assay, un-seeded; type: biochemical, human; conditions: 50 μM K12, pH 7.4, 37°C
[4] = system: HIV-1 infection of TZM-bl cells; assay: Effect of WW61 on poly-lysine mediated enhancement of HIV-1 infection; type: cell-based; conditions: poly-lysine/WW61 100, 20, 4, 0.8, 0.16, 0.032, 0.064 and 0 μg/ml during preincubation with virus
How it was run: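 The HIV-1 CCR5-tropic molecular clone came from 293T transfection, with p24 by ELISA. Poly-lysine was mixed 1:1 with test compound. 5-fold dilutions (100, 20, 4, 0.8, 0.16, 0.032, […], 0 μg/ml) were preincubated with an equal volume of virus for 5 min at room temperature. Of each, 20 μl went onto 180 μl TZM-bl cells (LTR-lacZ). β-galactosidase in lysates was read 2 days later by luminescence (RLU/s).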

[5] = system: HIV-1 infection of TZM-bl cells; assay: Effect of WW61, GIHKQK and PYKLWN on HIV-1 infection; type: cell-based; conditions: 150, 30, 6, 1.2 and 0 μg/ml during preincubation with virus
ends of K19 fibers = assay: Nanogold localization to fiber ends, electron microscopy blind counting; type: binding, human; conditions: for nanogold at fiber ends, significance vs nanogold alone: z-test versus unconjugated nanogold
How it was run: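 Cys-GGG-extended D-peptides were coupled to monomaleimido nanogold for 1 h at room temperature, and unbound peptide was removed by 10-kDa filtration. Conjugate (10 nM) was incubated 1 h with sonicated, heparin-free K19 fibers (1.67 μM by monomer) in 25 mM MOPS pH 7.2. Gold was enlarged with Goldenhance before EM. Particles within a 15 nm cutoff were scored as end- or side-bound by a blinded microscopist.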

K19 fibers = assay: Nanogold binding to K19 fibers, electron microscopy blind counting; parameters: species or system human; conditions: z-test versus unconjugated nanogold
How it was run: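 Cys-Gly3-extended test D-peptide or scrambled control (60 nmol) was conjugated to 6 nmol monomaleimido nanogold (1 h, room temperature) and freed of peptide by 10 kDa cut-off. K19 fibers (100 μM K19, 25 μM heparin, overnight at 37°C, pH 7.4) were sonicated and washed. 10 nM conjugate or control was incubated 1 h with 1.67 μM fibers (by monomer) in 25 mM MOPS pH 7.2, then gold-enhanced for EM. Fiber-bound particles were counted blind as end or side.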

[6] = target: T1, tau VQIVYK segment fibers (Homo sapiens); assay: NMR
T1 chain: VQIVYK

tau fiber elongation, sequence (P10636 186-283 isoform P10636-2 limits assumed): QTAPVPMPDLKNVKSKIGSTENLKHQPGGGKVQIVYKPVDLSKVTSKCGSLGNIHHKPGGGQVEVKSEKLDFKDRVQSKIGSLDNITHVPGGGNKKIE

D-TIKWVL
K19 fibrillation inhibition, equimolar peptide (tau K19 [1]): little inhibitory effect | VQIVYK fibrillation inhibition, equimolar peptide (VQIVYK): little inhibitory effect

D-TLKIVW
change in indole proton chemical shift with soluble VQIVYK (soluble VQIVYK): Only a slight change in the chemical shifts | lag time in un-seeded reactions ([2]; un-seeded reactions): large increase in lag time | block of amyloid beta fibrillation (amyloid beta(1-42)): unable to block the fibrillation of amyloid beta | estimated affinity constant for fibers (VQIVYK fibers; 1H NMR, 500 MHz, fibers containing 0 to 1500 μM VQIVYK monomers): low micromolar range | standard free binding energy (ΔGbinding) (VQIVYK fibers; from apparent Kd of 2 μM, VQIVYK fibers): ~ 7.4 kcal/mol and 7.4 kcal/mol | K19 fibrillation by electron microscopy (tau K19 [3]): prevents K19 fibrillation | fiber elongation rate (tau fiber elongation): fiber elongation rate decreases in the presence of increasing concentrations of inhibitor peptide | VQIVYK fiber formation delay, sub-equimolar peptide (VQIVYK; sub-equimolar concentration relative to VQIVYK): delays fiber formation even at sub-equimolar concentration | delay of K12 fibrillation, five-fold molar excess (tau K12; five-fold molar excess, some experimental replicates): more than two weeks in some experimental replicates | K12 fiber formation delay, sub-equimolar peptide (tau K12; sub-equimolar concentration relative to K12): delays fiber formation even at sub-equimolar concentration

H-[W-H-K-chAla-W-hydroxyTic]-OH [WW61]
effect on poly-lysine mediated HIV infectivity [4]: no inhibitory effect on poly-lysine mediated HIV infectivity | effect on HIV infectivity in the absence of SEVI [5]: does not affect HIV infectivity

D-LKTWIV
change in indole proton chemical shift with soluble VQIVYK (soluble VQIVYK): Only a slight change in the chemical shifts | K19 fibrillation inhibition, equimolar peptide (tau K19 [1]): little inhibitory effect | VQIVYK fibrillation inhibition, equimolar peptide (VQIVYK): little inhibitory effect

D-TIWKVL
K19 fibrillation inhibition, equimolar peptide (tau K19 [1]): little inhibitory effect | VQIVYK fibrillation inhibition, equimolar peptide (VQIVYK): little inhibitory effect

L-TLKIVW
effectiveness of diastereomer relative to D-TLKIVW ([2]; diastereomer compared with D-TLKIVW, ThS fluorescence): less effective than D-TLKIVW

CGGG-(D)-LKTWIV [nanogold-D-LKTWIV]
nanogold at fiber ends, significance vs nanogold alone (ends of K19 fibers): does not differ significantly from nanogold alone | nanogold bound to fibers, significance vs nanogold alone (K19 fibers): does not differ significantly from nanogold alone

CGGG-(D)-TLKIVW [nanogold-D-TLKIVW]
number of fiber-bound nanogold particles localizing to fiber ends (xend), n = 86 (ends of K19 fibers; n = 86, 10 nM conjugate, 1.67 μM K19 fibers, pH 7.2, 1 hour): 49 | nanogold at fiber ends, significance vs nanogold alone (ends of K19 fibers): significantly different from nanogold alone | nanogold bound to fibers, significance vs nanogold alone (K19 fibers): significantly different from nanogold alone

[dT][dL][dK][dI][dV][dW] [D-TLKIVW]
Kd [6]: ~2000 nM
